The values that follow come from ChEMBL document CHEMBL1157458, “Exploring the substituent effects on a novel series of C1'-dimethyl-aryl Delta8-tetrahydrocannabinol analogs” (Bioorg Med Chem, 2008).

A short description of experiment [1]: Cytotoxicity against human U87MG cells assessed as cell death after 18 hrs. The format is functional, U-87MG ATCC. Summed up:
(§1)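 Glioma lines (U-87MG, T98G, LN-229, DBTRG-O5MG, primary MT310) plated at 70% confluency in 100 µl supplemented medium, left overnight at 37 °C to adhere. Cells were then exposed to escalating drug amounts for 18 h. Viability was measured by CCK-8 absorbance at 450 nm relative to untreated controls. Values are the mean of three data points per determination, three independent determinations.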

The species entered for another experiment is Homo sapiens. As to the kind of experiment: Selectivity ratio of Ki for human CB1 receptor to Ki for human CB2 receptor.
Experiment [2] in a line: Cytotoxicity against human LN229 cells assessed as cell death after 18 hrs. The class given is functional, cell-based. Particulars: LN-229, 18 h. A digest of the protocol: as §1
The next experiment concerns T98G. Description: Cytotoxicity against human T98G cells assessed as cell death after 18 hrs. The class given is functional, cell-based. A digest of the protocol: as §1
Experiment [3] is described as follows: Cytotoxicity against human U87 cells by side flank model relative to control. The class given is functional, U-87MG ATCC. Particulars: U-87 MG.
Experiment [4] is described as follows: Cytotoxicity against human MT310 cells assessed as cell death after 18 hrs. The format is functional, cell-based. Summed up: as §1
Experiment [5] can be described thus: Cytotoxicity against human DBTRG-O5MG cells assessed as cell death after 18 hrs. The format is functional, cell-based. Summed up:
as §1

The target of another experiment is Cannabinoid receptor 1 (Homo sapiens, UniProt P21554). As to the kind of experiment: Displacement of [3H]CP-55940 from human CB1 receptor expressed in HEK293 cells. The format is cell-based.
The target of another experiment is Cannabinoid receptor 2 (Homo sapiens, UniProt P34972). As to the kind of experiment: Displacement of [3H]CP-55940 from human CB2 receptor expressed in CHO-K1 cells. The format is cell-based. On the technique in general: Displacement assays read how much labelled ligand stays bound in the presence of the test substance.
Sequence of Cannabinoid receptor 2 (P34972 whole entry): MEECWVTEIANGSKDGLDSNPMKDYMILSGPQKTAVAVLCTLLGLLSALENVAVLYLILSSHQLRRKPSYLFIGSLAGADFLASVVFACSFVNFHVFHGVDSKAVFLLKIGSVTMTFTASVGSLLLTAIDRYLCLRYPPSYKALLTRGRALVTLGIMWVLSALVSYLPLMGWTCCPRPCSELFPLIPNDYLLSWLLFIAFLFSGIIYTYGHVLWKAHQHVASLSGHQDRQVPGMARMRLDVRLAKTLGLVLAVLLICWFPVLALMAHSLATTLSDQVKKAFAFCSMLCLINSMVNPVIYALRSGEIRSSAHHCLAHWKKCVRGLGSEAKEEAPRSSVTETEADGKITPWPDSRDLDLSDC

Sequence of Cannabinoid receptor 1 (P21554 whole entry): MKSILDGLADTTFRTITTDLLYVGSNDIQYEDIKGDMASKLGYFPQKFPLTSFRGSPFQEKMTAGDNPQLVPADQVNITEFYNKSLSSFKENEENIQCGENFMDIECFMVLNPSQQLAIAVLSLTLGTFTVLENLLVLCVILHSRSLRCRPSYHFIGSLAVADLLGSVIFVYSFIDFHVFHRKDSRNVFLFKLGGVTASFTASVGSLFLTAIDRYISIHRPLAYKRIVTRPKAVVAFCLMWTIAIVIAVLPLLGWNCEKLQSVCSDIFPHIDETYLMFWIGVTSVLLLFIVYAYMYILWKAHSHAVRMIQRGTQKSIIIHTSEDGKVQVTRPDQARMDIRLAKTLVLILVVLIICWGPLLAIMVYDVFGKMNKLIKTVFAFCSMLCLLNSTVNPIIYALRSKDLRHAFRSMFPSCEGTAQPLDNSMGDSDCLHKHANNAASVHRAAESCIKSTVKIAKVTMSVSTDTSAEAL

For `CC1=CC[C@@H]2[C@@H](C1)c1c(O)cc(C(C)(C)c3ccccc3)cc1OC2(C)C`, in experiment [1], the Activity worked out at 75%. The Ratio Ki in the experiment filed under Homo sapiens came to 13.5. The EC50 in experiment [2] came out at 2630 nM; with T98G, 4680 nM; in experiment [3], 3080 nM; in experiment [4], 4290 nM; in [5], 2270 nM.
For the molecule `CCc1ccc(C(C)(C)c2cc(O)c3c(c2)OC(C)(C)[C@@H]2CC=C(C)C[C@@H]32)cc1`, the Ratio Ki in the experiment listed under Homo sapiens came out at 2.76. For the same molecule, the EC50 in [2] stood at 1670 nM; in the experiment on T98G, 3230 nM; in experiment [3], 2520 nM; in experiment [4] it was 4110 nM; in experiment [5], 3000 nM. Further, the Ki worked out at 1.85 nM on Cannabinoid receptor 1 and 0.67 nM on Cannabinoid receptor 2.
Turning to `CC1=CC[C@@H]2[C@@H](C1)c1c(O)cc(C(C)(C)c3ccc(C(N)=O)cc3)cc1OC2(C)C`, the Ratio Ki in the experiment filed under Homo sapiens worked out at 1.01.
As to `CC1=CC[C@@H]2[C@@H](C1)c1c(O)cc(C(C)(C)c3cccc(C)c3)cc1OC2(C)C`, the Ratio Ki in the experiment listed under Homo sapiens was found to be 2.24. The Ki turned out to be 2.53 nM at Cannabinoid receptor 1 and 1.13 nM on Cannabinoid receptor 2.
The corresponding values for `CC1=CC[C@@H]2[C@@H](C1)c1c(O)cc(C(C)(C)c3cccc(Cl)c3)cc1OC2(C)C` are 0.79, 2.8 nM and 3.54 nM.
On to `CCCc1ccc(C(C)(C)c2cc(O)c3c(c2)OC(C)(C)[C@@H]2CC=C(C)C[C@@H]32)cc1`, for which, in the experiment listed under Homo sapiens, the Ratio Ki was 0.23. The EC50 in experiment [2] was 2440 nM; with T98G, 3630 nM; in [3], 3170 nM; in experiment [4] it was 6460 nM; in experiment [5], 3580 nM. The Ki amounted to 1.77 nM at Cannabinoid receptor 1 and 7.83 nM at Cannabinoid receptor 2.
In the case of `CC1=CC[C@@H]2[C@@H](C1)c1c(O)cc(C(C)(C)c3ccc(Cl)cc3)cc1OC2(C)C`, the Ratio Ki in the experiment filed under Homo sapiens is 11.2. The EC50 is 2870 nM in experiment [2]; 3400 nM with T98G; 3270 nM in [3]; 7310 nM in experiment [4]; 4610 nM in experiment [5]. The figures for the Ki at Cannabinoid receptor 1 and on Cannabinoid receptor 2 were 18.8 nM and 1.68 nM, respectively.
Turning to `CC1=CC[C@@H]2[C@@H](C1)c1c(O)cc(C(C)(C)c3cccc(F)c3)cc1OC2(C)C`, the Ratio Ki in the experiment filed under Homo sapiens came to 5.84. Also, the inhibition constant (Ki) on Cannabinoid receptor 1 was found to be 5.26 nM; on Cannabinoid receptor 2 it was 0.9 nM.
As for `CC1=CC[C@@H]2[C@@H](C1)c1c(O)cc(C(C)(C)c3cccc(C#N)c3)cc1OC2(C)C`, the Ratio Ki in the experiment filed under Homo sapiens was found to be 2.98. Also, the results for the Ki on Cannabinoid receptor 1 and at Cannabinoid receptor 2 were 2.72 nM and 0.91 nM, respectively.
The corresponding values for `CC1=CC[C@@H]2[C@@H](C1)c1c(O)cc(C(C)(C)c3cc(C)cc(C)c3)cc1OC2(C)C` are 1.48, 11 nM and 7.45 nM.
As to `CC1=CC[C@@H]2[C@@H](C1)c1c(O)cc(C(C)(C)c3ccc(C#N)cc3)cc1OC2(C)C`, the Ratio Ki in the experiment listed under Homo sapiens was 3.66. The Ki on Cannabinoid receptor 1 was found to be 9.25 nM; at Cannabinoid receptor 2, 2.53 nM.
As for `CC1=CC[C@@H]2[C@@H](C1)c1c(O)cc(C(C)(C)c3ccccc3C)cc1OC2(C)C`, the Ratio Ki in the experiment listed under Homo sapiens was 3.23. Besides, the Ki on Cannabinoid receptor 1 came to 34.4 nM; on Cannabinoid receptor 2 it was 10.7 nM.
For `CC1=CC[C@@H]2[C@@H](C1)c1c(O)cc(C(C)(C)c3ccc(Br)cc3)cc1OC2(C)C`, in that order: 3.26, 5.03 nM and 1.54 nM.
The corresponding values for `CC1=CC[C@@H]2[C@@H](C1)c1c(O)cc(C(C)(C)c3ccc(C)cc3)cc1OC2(C)C` are 3.56, 3.13 nM and 0.88 nM.
On to `CC1=CC[C@@H]2[C@@H](C1)c1c(O)cc(C(C)(C)c3ccc(F)cc3)cc1OC2(C)C`, for which, in the experiment listed under Homo sapiens, the Ratio Ki stood at 6.14. In addition, the EC50 in experiment [2] was determined as 2020 nM; with T98G, 3300 nM; in [3], 2550 nM; in experiment [4], 8780 nM; in experiment [5], 3080 nM. For the same molecule, the Ki was found to be 76.1 nM on Cannabinoid receptor 1 and 12.4 nM on Cannabinoid receptor 2.
Consider `CC1=CC[C@@H]2[C@@H](C1)c1c(O)cc(C(C)(C)c3cccc(Br)c3)cc1OC2(C)C`, for which the Ratio Ki in the experiment listed under Homo sapiens is 2.94. For the same molecule, the Ki on Cannabinoid receptor 1 turned out to be 1.59 nM; at Cannabinoid receptor 2 it was 0.54 nM.
For the molecule `CC1=CC[C@@H]2[C@@H](C1)c1c(O)cc(C(C)(C)c3cccs3)cc1OC2(C)C`, the Ratio Ki in the experiment filed under Homo sapiens is 4. Further, the EC50 in experiment [2] is 2020 nM; in the experiment with T98G it was 2210 nM; in experiment [3], 1830 nM; in experiment [4], 4100 nM; in experiment [5], 2670 nM. The results for the Ki on Cannabinoid receptor 1 and on Cannabinoid receptor 2 were 1.08 nM and 0.27 nM, respectively.

For orientation: EC50 means the concentration that produces a half-maximal response. By Ki is commonly meant a measure of affinity in units of concentration, obtained from inhibition or displacement. A low value points to higher affinity.
